Screening results deposited in PubChem BioAssay by several laboratories.
NS3 helicase inh: blocks Hepatitis C virus NS3 helicase unwinding; inhibition, % at 10.9 µM; hit rate 0.56% among 290,000; NS3 helicase DNA unwinding, Cy5 molecular beacon fluorescence;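 active = inhibition above the mean of all tested compounds plus 3 SD, set per campaign, cut at about 35% in these data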;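 also: 0% = DMSO wells and 100% = thioflavine S control wells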
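System: HCV NS3 helicase fragment; control set: DMSO and thioflavine S; technique: Cy5 fluorescence at 0 and 60 min, beacon hairpin quenching; reagent: beacon DNA duplex substrate plus ATP; replicates: singlicate; schedule: 1 h reaction at 25 °C, ATP-initiated; medium: MOPS buffer pH 6.5 with MgCl2, DTT, Tween20, BSA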
DNMT1 block: inhibitors of human DNMT1. DNMT1 molecular beacon, Hinp1I cleavage, fluorescence. inhibition (reported as % activation of signal), % at 10 µM. P26358. AID 588458. hit rate 0.83% among 360,000; in the data active = inhibition above about 50%
SUMO1-SIM PPI: modulators of human SUMO1-mediated protein-protein interactions. hit rate 0.33% among 360,000. inhibition, % at 20 µM. P63165. AID 602429. SUMO1 binding to a labelled peptide, TR-FRET, 1 h; in the data active = inhibition above about 37%
MBD2 DNA inh: blocks human MBD2 binding to methylated DNA. Q9UBB5. TR-FRET, MBD2 binding to methylated oligonucleotide. inhibition, % at 4.4 µM. hit rate 0.31% among 370,000; in the data active = inhibition above about 13%
DSG3 Ab inh: human desmoglein-3 autoantibody binding inhibition. binding (percent of control), % at 10 µM. DSG3-coupled beads, scFv-anti-DSG3-GFP binding, flow cytometry; stronger effect = lower value. hit rate 0.48% among 310,000. P32926;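 active = binding more than 3 SD below its plate's average and above zero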;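 also: hits lower antibody fragment binding to DSG3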
UHRF1 binding: blocks human UHRF1 binding to methylated DNA; UHRF1 binding to methylated oligo, TR-FRET; hit rate 0.75% among 370,000; Q96T88; inhibition, % at 4.4 µM; in the data active = inhibition above about 21%;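 also: UHRF1 SRA domain binding a hemimethylated CpG hairpin DNA probe; 0% = median of test compound wells and 100% = reference inhibitor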
Target sequence (Q96T88 whole entry, looked up, the tested form may be a part): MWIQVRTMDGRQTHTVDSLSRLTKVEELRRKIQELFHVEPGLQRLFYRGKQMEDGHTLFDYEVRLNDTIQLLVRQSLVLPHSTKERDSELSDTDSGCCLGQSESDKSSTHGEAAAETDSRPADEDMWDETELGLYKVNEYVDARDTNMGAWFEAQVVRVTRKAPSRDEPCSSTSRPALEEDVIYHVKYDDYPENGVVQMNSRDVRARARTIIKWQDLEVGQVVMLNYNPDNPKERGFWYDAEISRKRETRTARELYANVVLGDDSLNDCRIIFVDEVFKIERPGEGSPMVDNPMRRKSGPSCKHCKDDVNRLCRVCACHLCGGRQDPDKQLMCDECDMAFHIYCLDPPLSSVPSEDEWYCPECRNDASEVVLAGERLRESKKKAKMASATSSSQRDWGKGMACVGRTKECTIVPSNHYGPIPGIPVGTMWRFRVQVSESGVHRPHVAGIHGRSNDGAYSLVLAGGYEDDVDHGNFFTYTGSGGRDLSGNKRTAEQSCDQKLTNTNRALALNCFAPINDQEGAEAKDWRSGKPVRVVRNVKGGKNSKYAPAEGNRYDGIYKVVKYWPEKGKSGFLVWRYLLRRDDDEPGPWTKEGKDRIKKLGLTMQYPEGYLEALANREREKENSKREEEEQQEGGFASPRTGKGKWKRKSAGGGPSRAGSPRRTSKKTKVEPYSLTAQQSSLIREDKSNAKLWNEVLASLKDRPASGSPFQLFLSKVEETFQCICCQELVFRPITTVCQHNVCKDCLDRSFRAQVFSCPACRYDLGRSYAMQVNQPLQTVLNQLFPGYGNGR
Numbers without * were called inactive. The list is not random: actives were taken first. Their share in the collection is about 2.5%.

Cc1ccc(NC(=O)c2cc(S(=O)(=O)N3CCCC3)cn2C)cc1C was read as NS3 helicase inh -4, DNMT1 block -1, SUMO1-SIM PPI -4, MBD2 DNA inh -4, DSG3 Ab inh 18* and UHRF1 binding 0.
For O=C(/C=C/c1ccc([N+](=O)[O-])cc1)Oc1ccc(/C=N/NC(=O)c2ccncc2)cc1 the results were NS3 helicase inh 5, DNMT1 block 5, SUMO1-SIM PPI 47*, MBD2 DNA inh -1, DSG3 Ab inh 75 and UHRF1 binding -1.
Screening CCCNC(=O)CCn1nc(-c2ccc(Cl)cc2)c2ccccc2c1=O returned NS3 helicase inh 7, DNMT1 block -6, SUMO1-SIM PPI -2, MBD2 DNA inh -6, DSG3 Ab inh 80* and UHRF1 binding -1.
`O=[N+]([O-])c1ccc(Cl)c(/C=N/NC(=S)Nc2ccccc2)c1` gave NS3 helicase inh -1, DNMT1 block 6, SUMO1-SIM PPI -4, MBD2 DNA inh 0, DSG3 Ab inh 84* and UHRF1 binding 0.
CC1=CN2C(=N)/C(=C/c3ccco3)C(=O)N=C2S1 was read as NS3 helicase inh 6, DNMT1 block 6, SUMO1-SIM PPI -17, MBD2 DNA inh -1, DSG3 Ab inh 105 and UHRF1 binding 3.
`COc1ccc(OC)c(Nc2nc(N)c([N+](=O)[O-])c(NC3CCCCC3)n2)c1` gave NS3 helicase inh -6, DNMT1 block 5, SUMO1-SIM PPI 0, MBD2 DNA inh -1, DSG3 Ab inh 93 and UHRF1 binding 0.
C[C@H]1COc2cccc(N3CCCC3)c2S(=O)(=O)N1C was read as MBD2 DNA inh -1 and UHRF1 binding 1.
O=C(Nc1ccc(F)c(S(=O)(=O)N2CCOCC2)c1)C1CCCCC1 was read as DNMT1 block 0, SUMO1-SIM PPI 1, MBD2 DNA inh -2, DSG3 Ab inh 107 and UHRF1 binding -2.
For Cc1ccc(C(=O)OC(C)C(=O)NC2CCCCC2C)cc1S(=O)(=O)N1CCCCC1 (stereo not given) the results were NS3 helicase inh -1, DNMT1 block 0, SUMO1-SIM PPI -1, MBD2 DNA inh -3 and UHRF1 binding 2.
`Cc1cc(C)n(C(=O)c2cccc([N+](=O)[O-])c2C)n1` gave NS3 helicase inh 8, DNMT1 block 1, SUMO1-SIM PPI 10, MBD2 DNA inh 7, DSG3 Ab inh 117 and UHRF1 binding 5.
`C=CCn1c(NC(=O)c2ccccc2)nc2ccccc21` gave NS3 helicase inh 8, DNMT1 block 0, SUMO1-SIM PPI 3, MBD2 DNA inh 4, DSG3 Ab inh 97 and UHRF1 binding 72*.
For COc1ccccc1NC(=O)c1ccc(-n2ccnc2)c([N+](=O)[O-])c1 the results were NS3 helicase inh -10, DNMT1 block 4, SUMO1-SIM PPI -7, MBD2 DNA inh -5, DSG3 Ab inh 66* and UHRF1 binding -1.
Screening O=C(NCCC1=CCCCC1)c1cc(COc2c(F)cccc2F)on1 returned NS3 helicase inh 3, DNMT1 block 7, SUMO1-SIM PPI 0, MBD2 DNA inh 3, DSG3 Ab inh 105 and UHRF1 binding -2.
Screening Cc1cc(NC(=O)C2CC2)ncc1NC(=O)c1ccccn1 returned NS3 helicase inh 3, DNMT1 block 3, SUMO1-SIM PPI 14, MBD2 DNA inh 2, DSG3 Ab inh 105 and UHRF1 binding 22*.
Screening O=C(CCC1CCCN(C(=O)CC2=CCCCC2)C1)N1CCN(c2ccccn2)CC1 (stereo not given) returned NS3 helicase inh 3, DNMT1 block 1, SUMO1-SIM PPI -1, MBD2 DNA inh -1, DSG3 Ab inh 106 and UHRF1 binding -2.
`Cc1ccc(-n2ncc(C(=O)O)c2C2CCN(C(=O)OC(C)(C)C)CC2)cc1` gave NS3 helicase inh 18, DNMT1 block 2, SUMO1-SIM PPI 7, MBD2 DNA inh 0, DSG3 Ab inh 97 and UHRF1 binding -2.
O=C1c2cccc3c([N+](=O)[O-])ccc(c23)C(=O)N1O was read as NS3 helicase inh 9, DNMT1 block 71*, SUMO1-SIM PPI 32, MBD2 DNA inh -16, DSG3 Ab inh 87 and UHRF1 binding -6.
Screening O=C(NC(=S)Nc1ccc(N2CCOCC2)cc1)c1ccc(Cl)cc1 returned NS3 helicase inh -7, DNMT1 block 12, SUMO1-SIM PPI -4, MBD2 DNA inh 4, DSG3 Ab inh 73* and UHRF1 binding 1.
